Experimental data taken from ChEMBL document CHEMBL4477235, “Evolution of a Novel, Orally Bioavailable Series of PI3Kδ Inhibitors from an Inhaled Lead for the Treatment of Respiratory Disease” (J Med Chem, 2016).
“And” between values parts separate entries of the source, which are not always exact repeats. Identical values can stand only once.

Tests used:
[1] = target: Tyrosine-protein kinase JAK2 (Homo sapiens, UniProt O60674); assay: Inhibition of JAK2 (unknown origin)
[2] = target: T1, Phosphatidylinositol 4,5-bisphosphate 3-kinase catalytic subunit delta isoform (Homo sapiens, UniProt O00329)
T1 sequence (O00329 whole entry): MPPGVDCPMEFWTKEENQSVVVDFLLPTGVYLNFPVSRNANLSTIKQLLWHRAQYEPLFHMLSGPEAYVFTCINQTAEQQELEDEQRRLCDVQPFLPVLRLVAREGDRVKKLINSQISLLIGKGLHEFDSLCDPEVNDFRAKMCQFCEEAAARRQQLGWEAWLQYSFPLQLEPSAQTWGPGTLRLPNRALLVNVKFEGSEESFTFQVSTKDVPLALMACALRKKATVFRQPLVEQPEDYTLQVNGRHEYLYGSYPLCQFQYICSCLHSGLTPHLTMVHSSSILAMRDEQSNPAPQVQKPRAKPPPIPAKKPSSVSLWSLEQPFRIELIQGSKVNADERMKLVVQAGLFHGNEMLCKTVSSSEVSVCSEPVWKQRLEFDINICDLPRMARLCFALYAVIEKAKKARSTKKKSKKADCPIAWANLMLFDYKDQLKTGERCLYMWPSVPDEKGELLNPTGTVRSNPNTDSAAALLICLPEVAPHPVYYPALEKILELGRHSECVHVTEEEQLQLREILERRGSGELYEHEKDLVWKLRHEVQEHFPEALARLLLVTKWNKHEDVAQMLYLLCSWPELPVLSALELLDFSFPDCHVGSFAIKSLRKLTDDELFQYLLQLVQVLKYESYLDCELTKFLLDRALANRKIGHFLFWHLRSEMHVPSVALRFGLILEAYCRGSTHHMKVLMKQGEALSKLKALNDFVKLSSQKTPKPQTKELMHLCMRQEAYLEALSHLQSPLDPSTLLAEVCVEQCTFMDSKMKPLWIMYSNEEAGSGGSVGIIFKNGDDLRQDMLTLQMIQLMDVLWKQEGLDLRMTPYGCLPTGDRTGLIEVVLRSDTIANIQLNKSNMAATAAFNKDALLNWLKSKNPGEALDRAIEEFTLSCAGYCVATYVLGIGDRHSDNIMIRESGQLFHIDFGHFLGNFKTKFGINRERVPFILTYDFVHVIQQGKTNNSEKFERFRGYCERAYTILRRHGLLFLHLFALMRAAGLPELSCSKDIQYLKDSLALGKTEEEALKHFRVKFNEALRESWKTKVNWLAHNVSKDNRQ

[3] = target: Rho-associated protein kinase 1 (Homo sapiens, UniProt Q13464); assay: Inhibition of ROCK1 (unknown origin)
[4] = target: Phosphatidylinositol 4-kinase alpha (Homo sapiens, UniProt P42356); assay: Inhibition of PIK4A (unknown origin)
Homo sapiens = organism: Homo sapiens; assay: Selectivity ratio of IC50 for PI3Kbeta (unknown origin) to IC50 for PI3Kdelta (unknown origin)
Procedure, shortened: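 Ratio of each isoform's HTRF IC50 to the PI3Kδ HTRF IC50. Enzymes were preincubated 15 min with 4-fold compound dilutions in HEPES pH 7.0, MgCl2, DTT buffer. […] PIP2 was 5 µM for δ and 8 µM for α/β/γ. 60 min reaction, then EDTA quench with GRP-1 PH domain/APC/Eu detection. Four-parameter fit.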

[5] = target: Mitogen-activated protein kinase 14 (Homo sapiens, UniProt Q16539); assay: Inhibition of P38alpha (unknown origin)
[6] = Drug uptake in blood of Brown Norway rat acute OVA model of TH2-driven lung inflammation at 3 mg/kg, po pretreated for 30 mins followed by OVA challenge measured 1 hr post dose; format: ADME, organism-based; details: read-out: Drug uptake
Procedure, shortened: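 Sensitized Brown Norway rats given oral compound 30 min before intratracheal OVA challenge. Blood concentration taken 1 h after dosing, i.e. 30 min after challenge.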

[7] = target: DNA-dependent protein kinase catalytic subunit (Homo sapiens) (UniProt P78527); assay: Inhibition of DNA-PK (unknown origin)
[8] = AUC(infinity) in Sprague-Dawley rat at 3 mg/kg, po measured up to 7 hrs by LC-MS/MS analysis; format: ADME, organism-based; design: dose 3 mg/kg, time infinity, route oral; details: in vivo, 7 h
Procedure, shortened: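 Male Sprague Dawley rats (n = 2/route), oral dose in DMSO/PEG200/water (5:45:50 v/v/v) at 6 mL/kg. Serial tail-vein bleeds over 0–7 h. Parent compound quantified by LC–MS/MS. Parameters from noncompartmental analysis.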

[9] = Fraction unbound in Brown Norway rat acute OVA model of TH2-driven lung inflammation at 9 mg/kg, po pretreated for 30 mins followed by OVA challenge measured 1 hr post dose by HPLC analysis; format: ADME, organism-based; details: in vivo
Procedure, shortened: (§1)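 Unbound concentration at 1 h post-dose estimated by an internal algorithm from binding to HPLC columns coated with HSA and α-glycoprotein.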

[10] = target: Choline/ethanolamine kinase (Homo sapiens, UniProt Q9Y259); assay: Inhibition of CHKB (unknown origin)
[11] = target: Tyrosine-protein kinase BTK (Homo sapiens, UniProt Q06187); assay: Inhibition of BTK (unknown origin)
[12] = Clearance in mouse liver microsomes at 0.5 uM measured up to 30 mins by LC-MS/MS analysis; format: ADME, Microsome; details: 0.5 h
[13] = target: Glycogen synthase kinase-3 beta (Homo sapiens, UniProt P49841); assay: Inhibition of GSK3beta (unknown origin)
[14] = target: Tyrosine-protein kinase ITK/TSK (Homo sapiens, UniProt Q08881); assay: Inhibition of ITK (unknown origin)
[15] = target: Diacylglycerol kinase zeta (Homo sapiens, UniProt Q13574); assay: Inhibition of DAGK zeta (unknown origin)
Aurora kinase B = Aurora kinase B (Homo sapiens, UniProt Q96GD4); assay: Inhibition of Aurora B (unknown origin)
[16] = Inhibition of DAGK (unknown origin); design: species or system Homo sapiens
[17] = target: Serine/threonine-protein kinase mTOR (Homo sapiens, UniProt P42345); assay: Inhibition of FRAP1 (unknown origin)
[18] = target: Epidermal growth factor receptor (Homo sapiens, UniProt P00533); assay: Inhibition of EGFR (unknown origin)
[19] = target: Leucine-rich repeat serine/threonine-protein kinase 2 (Homo sapiens, UniProt Q5S007); assay: Inhibition of LRRK2 (unknown origin)
Aurora kinase A = Aurora kinase A (Homo sapiens, UniProt O14965); assay: Inhibition of Aurora A (unknown origin)
[20] = Half life in Brown Norway rat acute OVA model of TH2-driven lung inflammation at 9 mg/kg, po pretreated for 30 mins followed by OVA challenge; format: ADME, organism-based; details: in vivo
[21] = Fraction unbound in Brown Norway rat acute OVA model of TH2-driven lung inflammation at 3 mg/kg, po pretreated for 30 mins followed by OVA challenge measured 1 hr post dose by HPLC analysis; format: ADME, organism-based; details: in vivo; procedure, shortened: as §1

Tyrosine-protein kinase ITK/TSK, sequence (Q08881 whole entry): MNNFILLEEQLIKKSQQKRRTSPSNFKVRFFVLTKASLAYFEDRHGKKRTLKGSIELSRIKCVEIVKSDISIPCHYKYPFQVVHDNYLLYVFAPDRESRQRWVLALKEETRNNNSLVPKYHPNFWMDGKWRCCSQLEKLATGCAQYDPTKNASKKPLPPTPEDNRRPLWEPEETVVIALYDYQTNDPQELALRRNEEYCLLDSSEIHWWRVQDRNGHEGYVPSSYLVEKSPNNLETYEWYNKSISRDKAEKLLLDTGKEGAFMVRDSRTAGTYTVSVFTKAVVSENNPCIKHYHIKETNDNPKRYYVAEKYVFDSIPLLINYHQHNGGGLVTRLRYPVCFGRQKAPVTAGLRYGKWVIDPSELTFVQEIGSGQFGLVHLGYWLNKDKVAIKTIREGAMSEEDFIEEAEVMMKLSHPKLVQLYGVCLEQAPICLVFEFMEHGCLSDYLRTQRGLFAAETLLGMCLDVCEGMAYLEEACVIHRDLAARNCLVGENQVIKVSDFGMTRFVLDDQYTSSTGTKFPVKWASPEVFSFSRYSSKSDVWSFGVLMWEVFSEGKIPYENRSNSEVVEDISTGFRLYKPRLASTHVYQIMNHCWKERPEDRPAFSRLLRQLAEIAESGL
Aurora kinase B, sequence (Q96GD4 whole entry): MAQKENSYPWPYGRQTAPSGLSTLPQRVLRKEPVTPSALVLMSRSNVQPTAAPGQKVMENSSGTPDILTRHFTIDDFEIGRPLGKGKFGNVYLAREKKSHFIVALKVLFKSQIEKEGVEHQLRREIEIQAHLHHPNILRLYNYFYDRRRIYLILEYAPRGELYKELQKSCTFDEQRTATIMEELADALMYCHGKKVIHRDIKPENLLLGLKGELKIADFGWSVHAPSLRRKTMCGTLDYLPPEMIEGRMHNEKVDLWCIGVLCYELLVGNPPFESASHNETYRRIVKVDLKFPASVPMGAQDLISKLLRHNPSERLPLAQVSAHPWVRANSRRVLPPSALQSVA
DNA-dependent protein kinase catalytic subunit (Homo sapiens), sequence (P78527 whole entry): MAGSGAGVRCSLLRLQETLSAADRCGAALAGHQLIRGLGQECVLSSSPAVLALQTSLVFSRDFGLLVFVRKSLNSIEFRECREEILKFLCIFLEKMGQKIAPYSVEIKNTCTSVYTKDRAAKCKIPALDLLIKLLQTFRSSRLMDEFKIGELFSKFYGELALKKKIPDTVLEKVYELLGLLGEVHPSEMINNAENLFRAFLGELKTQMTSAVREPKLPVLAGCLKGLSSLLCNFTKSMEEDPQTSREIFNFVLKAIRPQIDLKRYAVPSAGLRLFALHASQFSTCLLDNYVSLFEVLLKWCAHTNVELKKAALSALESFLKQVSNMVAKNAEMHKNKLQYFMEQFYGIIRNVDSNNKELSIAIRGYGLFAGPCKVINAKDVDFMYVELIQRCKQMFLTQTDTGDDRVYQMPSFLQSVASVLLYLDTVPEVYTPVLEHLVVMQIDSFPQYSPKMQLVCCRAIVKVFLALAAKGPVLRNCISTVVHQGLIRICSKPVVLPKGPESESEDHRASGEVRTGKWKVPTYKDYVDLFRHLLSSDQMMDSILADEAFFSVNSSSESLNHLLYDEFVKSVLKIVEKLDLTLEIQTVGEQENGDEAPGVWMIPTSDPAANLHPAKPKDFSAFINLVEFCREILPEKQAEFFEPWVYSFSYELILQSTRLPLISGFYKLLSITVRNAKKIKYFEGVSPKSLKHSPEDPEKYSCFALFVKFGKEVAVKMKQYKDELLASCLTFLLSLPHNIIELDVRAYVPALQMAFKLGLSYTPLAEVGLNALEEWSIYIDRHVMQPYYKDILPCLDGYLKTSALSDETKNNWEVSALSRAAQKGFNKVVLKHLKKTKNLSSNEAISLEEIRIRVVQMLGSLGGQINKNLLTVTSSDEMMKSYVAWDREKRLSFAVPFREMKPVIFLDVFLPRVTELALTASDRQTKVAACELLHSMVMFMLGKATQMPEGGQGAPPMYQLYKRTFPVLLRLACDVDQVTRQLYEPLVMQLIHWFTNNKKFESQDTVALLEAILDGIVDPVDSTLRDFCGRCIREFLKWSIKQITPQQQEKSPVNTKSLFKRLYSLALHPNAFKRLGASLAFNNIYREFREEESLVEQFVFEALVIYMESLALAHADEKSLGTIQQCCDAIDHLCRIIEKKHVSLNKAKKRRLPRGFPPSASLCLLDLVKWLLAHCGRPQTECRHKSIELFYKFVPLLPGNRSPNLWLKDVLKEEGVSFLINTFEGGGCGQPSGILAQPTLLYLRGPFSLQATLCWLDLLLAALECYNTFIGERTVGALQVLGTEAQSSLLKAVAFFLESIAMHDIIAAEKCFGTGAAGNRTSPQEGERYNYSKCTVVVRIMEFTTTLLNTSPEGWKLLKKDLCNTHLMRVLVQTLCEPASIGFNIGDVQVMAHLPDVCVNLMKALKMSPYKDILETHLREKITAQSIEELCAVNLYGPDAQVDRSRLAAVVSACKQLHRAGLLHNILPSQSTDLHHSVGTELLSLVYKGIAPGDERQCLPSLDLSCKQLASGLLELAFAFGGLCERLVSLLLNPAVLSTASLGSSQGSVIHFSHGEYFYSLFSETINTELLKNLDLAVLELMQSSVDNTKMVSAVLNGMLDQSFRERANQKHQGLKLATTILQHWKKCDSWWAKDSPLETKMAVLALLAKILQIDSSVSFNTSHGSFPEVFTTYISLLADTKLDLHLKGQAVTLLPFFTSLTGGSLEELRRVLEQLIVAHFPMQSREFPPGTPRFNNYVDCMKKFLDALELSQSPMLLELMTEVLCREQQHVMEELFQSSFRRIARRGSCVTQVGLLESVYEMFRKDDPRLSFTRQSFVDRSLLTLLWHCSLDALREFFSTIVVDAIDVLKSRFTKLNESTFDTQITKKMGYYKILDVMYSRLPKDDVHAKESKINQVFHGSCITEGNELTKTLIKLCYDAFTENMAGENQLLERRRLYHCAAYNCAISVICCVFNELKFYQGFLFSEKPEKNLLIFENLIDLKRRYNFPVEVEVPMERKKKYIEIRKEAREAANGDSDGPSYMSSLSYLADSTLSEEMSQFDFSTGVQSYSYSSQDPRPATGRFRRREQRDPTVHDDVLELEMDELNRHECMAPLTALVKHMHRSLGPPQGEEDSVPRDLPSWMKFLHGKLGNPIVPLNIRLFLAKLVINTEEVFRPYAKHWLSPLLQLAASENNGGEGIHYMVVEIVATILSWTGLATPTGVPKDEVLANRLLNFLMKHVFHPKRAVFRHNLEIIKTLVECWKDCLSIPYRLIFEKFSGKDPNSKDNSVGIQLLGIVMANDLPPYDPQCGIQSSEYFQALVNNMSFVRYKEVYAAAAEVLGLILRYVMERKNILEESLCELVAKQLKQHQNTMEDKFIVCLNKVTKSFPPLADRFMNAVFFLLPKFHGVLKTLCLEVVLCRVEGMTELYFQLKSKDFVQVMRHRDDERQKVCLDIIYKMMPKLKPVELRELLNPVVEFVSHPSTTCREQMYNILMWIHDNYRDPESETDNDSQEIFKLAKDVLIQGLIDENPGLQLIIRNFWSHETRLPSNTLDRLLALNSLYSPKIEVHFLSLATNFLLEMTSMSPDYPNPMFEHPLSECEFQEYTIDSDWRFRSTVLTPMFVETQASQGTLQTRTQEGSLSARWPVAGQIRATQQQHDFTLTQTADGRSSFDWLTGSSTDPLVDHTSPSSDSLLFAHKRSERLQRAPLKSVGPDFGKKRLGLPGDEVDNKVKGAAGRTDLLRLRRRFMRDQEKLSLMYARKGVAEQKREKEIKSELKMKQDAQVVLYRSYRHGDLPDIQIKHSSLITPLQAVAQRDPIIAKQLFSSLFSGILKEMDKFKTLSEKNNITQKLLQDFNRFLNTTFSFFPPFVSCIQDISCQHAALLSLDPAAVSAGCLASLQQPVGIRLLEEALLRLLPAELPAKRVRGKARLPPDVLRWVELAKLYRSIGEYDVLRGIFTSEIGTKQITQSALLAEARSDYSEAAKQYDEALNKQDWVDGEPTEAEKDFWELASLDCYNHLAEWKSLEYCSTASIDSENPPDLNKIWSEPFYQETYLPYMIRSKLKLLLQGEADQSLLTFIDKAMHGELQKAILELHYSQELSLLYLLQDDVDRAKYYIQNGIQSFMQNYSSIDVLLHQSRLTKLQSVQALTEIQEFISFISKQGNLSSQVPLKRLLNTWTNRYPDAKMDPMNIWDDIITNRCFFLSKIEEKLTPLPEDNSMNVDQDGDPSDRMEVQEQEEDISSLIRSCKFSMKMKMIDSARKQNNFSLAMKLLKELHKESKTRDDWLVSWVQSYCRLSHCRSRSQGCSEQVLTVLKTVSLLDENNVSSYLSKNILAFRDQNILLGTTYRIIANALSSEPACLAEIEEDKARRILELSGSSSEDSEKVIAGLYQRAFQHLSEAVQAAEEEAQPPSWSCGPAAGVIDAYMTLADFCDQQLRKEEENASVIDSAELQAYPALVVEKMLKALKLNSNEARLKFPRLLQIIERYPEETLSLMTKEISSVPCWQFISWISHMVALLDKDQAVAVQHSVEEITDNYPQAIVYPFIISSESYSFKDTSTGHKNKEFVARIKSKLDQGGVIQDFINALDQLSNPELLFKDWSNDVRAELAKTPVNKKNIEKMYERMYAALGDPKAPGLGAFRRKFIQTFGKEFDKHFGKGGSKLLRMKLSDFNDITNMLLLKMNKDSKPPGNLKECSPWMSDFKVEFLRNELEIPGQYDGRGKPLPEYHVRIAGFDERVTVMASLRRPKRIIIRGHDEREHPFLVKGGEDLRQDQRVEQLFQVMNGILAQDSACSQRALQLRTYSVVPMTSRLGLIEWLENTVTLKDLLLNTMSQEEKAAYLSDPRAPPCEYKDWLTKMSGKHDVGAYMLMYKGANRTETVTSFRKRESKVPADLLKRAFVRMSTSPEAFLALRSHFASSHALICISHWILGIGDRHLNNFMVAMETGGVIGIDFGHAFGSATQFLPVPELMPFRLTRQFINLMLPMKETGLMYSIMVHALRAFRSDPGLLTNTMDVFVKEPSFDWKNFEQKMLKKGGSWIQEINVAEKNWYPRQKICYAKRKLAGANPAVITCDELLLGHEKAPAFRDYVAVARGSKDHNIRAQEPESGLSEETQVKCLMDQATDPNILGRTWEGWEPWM

IC50 [1]: > 10 µM | IC50 [2]: 0.158 to 0.251 µM and 0.25 µM | IC50 [3]: > 10 µM | IC50 [4]: > 10 µM | Ratio IC50 (Homo sapiens): 63 | IC50 [5]: > 10 µM | concentration at 1 h [6]: 190 nM | pIC50(app) [7]: 5.6 | AUC [8]: 673 ng·h/mL | Drug uptake(free) [9]: 0.22 µM | IC50 [10]: > 10 µM | IC50 [11]: > 10 µM | CLH [12]: < 0.5 mL/min/g | IC50 [13]: > 10 µM | IC50 [14]: > 10 µM | IC50 [15]: > 10 µM | IC50 (Aurora kinase B): > 10 µM | pIC50 [16]: < 5 | IC50 [17]: > 10 µM | IC50 [18]: > 10 µM | IC50 [19]: > 10 µM | IC50 (Aurora kinase A): > 10 µM | half-life [20]: 6.8 h | Drug uptake(free) [21]: 0.032 µM
SMILES: COc1ncc(-c2cc3c(c(NC(=O)CN4CCOCC4)c2)COC3)cc1NS(C)(=O)=O
